In ChEMBL document CHEMBL1123204, “Nucleosides. 136. Synthesis and antiviral effects of several 1-(2-deoxy-2-fluoro-beta-D-arabinofuranosyl)-5-alkyluracils. Some structure-activity relationships” (J Med Chem, 1986) one finds EC50, ED90 and TI data, which are given here for eight compounds.

Assay [1] relates to Vero. In words: (§1) Compound was tested for antiviral activity against Herpes simplex virus-1 (Strain F) in vero cells by plaque reduction assay. In kind it is functional. The following applies: Chlorocebus sabaeus, read-out: ED50 (the source's name).
Assay [2] deals with Vero. The experiment in a line: (§2) Compound was tested for antiviral activity against Herpes simplex virus-2 (Strain G) in vero cells by plaque reduction assay. In kind it is functional. The following applies: Chlorocebus sabaeus, read-out: ED50 (the source's name).
Assay [3] concerns Vero. The description is as §1. In kind it is functional, Chlorocebus sabaeus.
Assay [4] deals with Vero. The assay is described as §2. The format is functional, Chlorocebus sabaeus.
Assay [5] is described as follows: Theuraptic Index: ratio of ID 50 / ED 90 of compound against HSV 1. In kind it is functional. Summed up: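 Index computed as cytotoxic ID50 over antiviral ED90. Antiviral activity was measured against HSV-1 (strain F) by plaque-reduction assay in Vero cells. Cytotoxicity was measured in rapidly dividing Vero cells.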
Assay [6] is described as follows: Theuraptic Index: ratio of ID 50 / ED 90 of compound against HSV 2. In kind it is functional. Summed up:
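Index computed as cytotoxic ID50 over antiviral ED90. Antiviral activity was measured against HSV-2 (strain G) by plaque-reduction assay in Vero cells. Cytotoxicity was measured in rapidly dividing Vero cells.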

The structures appear in SMILES notation. Some results are limits rather than exact numbers.

On to `Cc1cn([C@@H]2O[C@H](CO)[C@@H](O)[C@@H]2F)c(=O)[nH]c1=O` [5-METHYL-2'-FLUOROARAURACIL], for which the EC50 is 0.018 µM in assay [1] and 0.023 µM in assay [2]. Besides, the values for the ED90 in assay [3] and in assay [4] were 0.047 µM and 0.09 µM, respectively. Also, the TI in assay [5] was 59; in assay [6], 31.

With `CCc1cn([C@@H]2O[C@H](CO)[C@@H](O)[C@@H]2F)c(=O)[nH]c1=O`, the EC50 in assay [1] came out at 0.024 µM; in assay [2], 0.24 µM. Further, the ED90 was 0.26 µM in assay [3] and 0.96 µM in assay [4]. Also, the results for the TI in assay [5] and in assay [6] were 6540 and 1770, respectively.

Consider `CC(C)Cc1cn([C@@H]2O[C@H](CO)[C@@H](O)[C@@H]2F)c(=O)[nH]c1=O`, for which the EC50 in assay [1] came to 28.7 µM; in assay [2] it was 113 µM. Moreover, the ED90 in assay [3] stood at 92.7 µM; in assay [4], 422 µM.

`CCCCc1cn([C@@H]2O[C@H](CO)[C@@H](O)[C@@H]2F)c(=O)[nH]c1=O`: the values for the EC50 in assay [1] and in assay [2] were 11.1 µM and 15.9 µM, respectively. In addition, the ED90 in assay [3] was 76 µM; in assay [4], 40.3 µM. In addition, the figures for the TI in assay [5] and in assay [6] were above 11 and above 20, respectively.

Take `CCCc1cn([C@@H]2O[C@H](CO)[C@@H](O)[C@@H]2F)c(=O)[nH]c1=O`: the EC50 in assay [1] is 0.48 µM; in assay [2], 0.9 µM. Moreover, the ED90 in assay [3] was determined as 4.27 µM; in assay [4] it was 7.58 µM. The TI came to 551 in assay [5] and 310 in assay [6].

`C=CCc1cn([C@@H]2O[C@H](CO)[C@@H](O)[C@@H]2F)c(=O)[nH]c1=O`: the EC50 in assay [1] is 3.3 µM; in assay [2] it was 6 µM. In addition, the results for the ED90 in assay [3] and in assay [4] were 21.3 µM and 29.7 µM, respectively. The TI in assay [5] came out at 73; in assay [6], 52.

Regarding `CC(C)c1cn([C@@H]2O[C@H](CO)[C@@H](O)[C@@H]2F)c(=O)[nH]c1=O`, the figures for the EC50 in assay [1] and in assay [2] were 1 µM and 13 µM, respectively. Further, the ED90 was 8.7 µM in assay [3] and 72.3 µM in assay [4]. The TI in assay [5] was above 92; in assay [6], above 11.

Turning to `CCC(C)c1cn([C@@H]2O[C@H](CO)[C@@H](O)[C@@H]2F)c(=O)[nH]c1=O` (some centres undefined), the EC50 in assay [1] was 15.6 µM; in assay [2] it was above 400 µM. The ED90 was 305 µM in assay [3] and above 400 µM in assay [4].
